From ChEMBL document CHEMBL4261524, “Succinct synthesis of saturated hydroxy fatty acids and in vitro evaluation of all hydroxylauric acids on FFA1, FFA4 and GPR84” (Medchemcomm, 2017) come the findings set out here.

Assay [1] deals with T1, Free fatty acid receptor 1 (Homo sapiens, UniProt O14842). The assay is described as follows: Agonist activity at N-terminal FLAG-tagged/C-terminal eYFP-fused human FFA1 receptor expressed in HEK293T cells assessed as induction of beta-arrestin-2 recruitment after 15 mins by BRET assay. The format is functional, cell-based. On the technique in general: Recruitment of arrestin is a read-out of receptor activation apart from second messengers.

The target of assay [2] is T2, Free fatty acid receptor 4 (Homo sapiens, UniProt Q5NUL3).
T2 sequence (Q5NUL3 whole entry): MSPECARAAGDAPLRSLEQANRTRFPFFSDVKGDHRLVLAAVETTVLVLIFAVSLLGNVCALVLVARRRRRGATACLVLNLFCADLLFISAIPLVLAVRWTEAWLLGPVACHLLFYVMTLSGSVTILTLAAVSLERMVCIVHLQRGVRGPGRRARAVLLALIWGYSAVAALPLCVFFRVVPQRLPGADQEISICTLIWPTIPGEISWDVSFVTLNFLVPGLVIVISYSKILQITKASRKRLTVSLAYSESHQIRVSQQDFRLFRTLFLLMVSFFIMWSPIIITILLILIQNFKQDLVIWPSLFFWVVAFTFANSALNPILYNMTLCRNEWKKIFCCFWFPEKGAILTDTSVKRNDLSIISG
As to the kind of experiment: Agonist activity at N-terminal FLAG-tagged/C-terminal eYFP-fused human FFA4 receptor expressed in HEK293T cells assessed as induction of beta-arrestin-2 recruitment after 5 mins by BRET assay. The format is functional, cell-based.

Assay [3] addresses T3, G-protein coupled receptor 84 (Homo sapiens, UniProt Q9NQS5). As to the kind of experiment: Agonist activity at N-terminal FLAG-tagged/C-terminal eYFP-fused human GPR84 expressed in CHO cell membranes assessed as induction of [35S]GTPgammaS binding after 1 hr by liquid scintillation counting method. In kind it is functional. The gist of the method:
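Membranes were prepared from FLAG-GPR84-eYFP-expressing cells by homogenization in 10 mM Tris-HCl pH 7.4 with 0.1 mM EDTA, a 1000 × g spin to clear debris, then a 38 000 × g pellet. 10 μg membrane was incubated 1 h at 30 °C in HEPES/MgCl2/NaCl buffer, pH 7.5, with 0.05% fatty-acid-free BSA, 1 μM GDP and 0.1 nM [35S]GTPγS. Binding was read on GF/C filters by scintillation counting; means ± SEM, n ≥ 3.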
In general terms: GTPγS is a poorly hydrolysed GTP analogue; its binding reports G protein activation.

The target in assay [4] is T1, Free fatty acid receptor 1. The assay is described as follows: Agonist activity at N-terminal FLAG-tagged/C-terminal eYFP-fused human FFA1 receptor expressed in HEK293T cells assessed as induction of beta-arrestin-2 recruitment at 100 uM after 15 mins by BRET assay relative to control. In kind it is functional, cell-based.
Assay [5] deals with T1, Free fatty acid receptor 1. The assay is described as follows: Agonist activity at N-terminal FLAG-tagged/C-terminal eYFP-fused human FFA1 receptor expressed in Flp-In T-Rex 293 cells assessed as induction of Ca2+ mobilization after 45 mins by Fura2-AM dye-based fluorescence assay. In kind it is functional, cell-based.
Assay [6] deals with T3, G-protein coupled receptor 84. As to the kind of experiment: Agonist activity at N-terminal FLAG-tagged/C-terminal eYFP-fused human GPR84 expressed in CHO cell membranes assessed as inhibition of forskolin-induced cAMP accumulation preincubated for 20 mins followed by forskolin-induction and measured after 20 mins. The format is functional, cell-based. (In general: Changes in cAMP serve as a functional read-out for many G protein-coupled receptors.)

Assay [7] has the same target. As to the kind of experiment: Agonist activity at N-terminal FLAG-tagged/C-terminal eYFP-fused human GPR84 expressed in CHO cell membranes assessed as inhibition of forskolin-induced cAMP accumulation up to 100 uM preincubated for 20 mins followed by forskolin-induction and measured after 20 mins. The format is functional, cell-based.

pEC50: −log10 of the molar value. Calls of active or inactive are those of the source. No cut-off for these calls is given here.

As usually defined, the pEC50 is the negative decadic logarithm of the EC50, by convention in mol/L.

T1 sequence (O14842 whole entry, the tested form may be a part): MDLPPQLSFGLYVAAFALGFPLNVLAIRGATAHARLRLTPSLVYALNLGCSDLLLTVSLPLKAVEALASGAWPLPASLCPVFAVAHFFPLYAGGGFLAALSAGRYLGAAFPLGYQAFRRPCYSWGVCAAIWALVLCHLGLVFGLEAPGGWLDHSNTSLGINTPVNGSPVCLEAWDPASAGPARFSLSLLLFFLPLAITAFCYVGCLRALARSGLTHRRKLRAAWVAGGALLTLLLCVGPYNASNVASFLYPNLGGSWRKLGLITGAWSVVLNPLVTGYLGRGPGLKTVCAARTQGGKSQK
T3 sequence (Q9NQS5 whole entry, the tested form may be a part): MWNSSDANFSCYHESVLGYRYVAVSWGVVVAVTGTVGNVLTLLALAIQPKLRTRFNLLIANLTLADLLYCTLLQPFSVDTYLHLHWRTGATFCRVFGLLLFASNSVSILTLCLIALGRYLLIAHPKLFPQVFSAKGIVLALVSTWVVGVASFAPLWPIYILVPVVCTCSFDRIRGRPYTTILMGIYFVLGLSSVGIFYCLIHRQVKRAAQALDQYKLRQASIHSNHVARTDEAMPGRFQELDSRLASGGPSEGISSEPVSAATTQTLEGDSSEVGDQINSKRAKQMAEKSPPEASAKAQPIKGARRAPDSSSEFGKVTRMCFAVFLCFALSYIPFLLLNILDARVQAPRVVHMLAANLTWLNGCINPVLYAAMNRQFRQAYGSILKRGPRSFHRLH

Turning to `CC(O)CCCCCCCCCC(=O)O` (centres undefined), the pEC50 in assay [1], in assay [2] and in assay [3] was less than 4.00 in each case.
On to `CCCCCCCCCC(O)CC(=O)O` (centres undefined), for which the results for the pEC50 in assay [1], in assay [2] and in assay [3] were less than 4.00, less than 4.00 and 5.28, respectively. The Activity in assay [4] was less than 25%.
As to `CCCCCCCC(O)CCCC(=O)O` (centres undefined), the pEC50 in assay [1], in assay [2] and in assay [3] was less than 4.00 throughout.
On to `CCCCCCCCCCC(O)C(=O)O` (centres undefined), for which the figures for the pEC50 in assay [1], in assay [2] and in assay [3] were 5.17, less than 4.00 and 4.89, respectively.
The corresponding values for `CCCCC(O)CCCCCCC(=O)O` (centres undefined) are less than 4.00, less than 4.00 and less than 4.00.
As to `O=C(O)CCCCCCCCCCCO`, the pEC50 is less than 4.00 in assay [1], less than 4.00 in assay [2] and 4.68 in assay [3].
With `CCCCCC[C@@H](O)C/C=C\CCCCCCCC(=O)O`, the pEC50 in assay [2] was 5.88; in assay [5], 4.94.
In the case of `O=C(O)CCCCCCCCCCCCCCCO`, the results for the pEC50 in assay [2] and in assay [5] were 5.77 and 4.68, respectively.
As to `CCCC(O)CCCCCCCC(=O)O` (centres undefined), the negative logarithm of the EC50 (pEC50) in assay [1], in assay [2] and in assay [3] was less than 4.00 in each case.
Consider `CCCCCCCCCCCC(=O)O` [DODECANOATE], for which the pEC50 in assay [2] was 5.12; in assay [5], 4.94; in assay [3], 4.98; in assay [6] it was 5.06. Further, the inhibition result in assay [7] is “inactive”.
As to `CCCCCCCCC(O)CCC(=O)O` (centres undefined), the pEC50 in assay [1] was less than 4.00; in assay [2] it was less than 4.00; in assay [3] it was 4.42.
Consider `CCCCCC(O)CCCCCC(=O)O` (centres undefined), for which the pEC50 in assay [1], in assay [2] and in assay [3] was less than 4.00 in each case.
Consider `CCCCCCC(O)CCCCCCCCCCC(=O)O` (centres undefined), for which, in assay [2], the negative logarithm of the EC50 (pEC50) is 5.76.
On to `CCCCCCC(O)CCCCC(=O)O` (centres undefined), for which the pEC50 is 4.73 in assay [1], less than 4.00 in assay [2] and less than 4.00 in assay [3].
Take `CCC(O)CCCCCCCCC(=O)O` (centres undefined): the negative-log EC50 (pEC50) in assay [1], in assay [2] and in assay [3] was less than 4.00 in each case.
